KCNK3 inh: human KCNK3 channel inhibition, primary screen | O14649 | CHO-KCNK3 thallium flux, FluxOR fluorescence; active compounds read low | B-score at 10 µM | AID 602410 | 340,000 tested, 0.84% active;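 active means B-score under library mean minus 4 SD, starting fluorescence ratio at most library mean plus 5 SD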;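 further: more negative B-score means stronger inhibition of thallium flux through KCNK3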
KCNQ1 act: potentiates or activates the human KCNQ1 potassium channel. B-score at 10 µM. 310,000 tested, 0.35% active. CHO-K1 KCNQ1, thallium flux FluxOR fluorescence; active compounds read high. P51787. AID 2648;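 active means fluorescence ratio B-score, a plate-corrected score, at least three library SD, with initial intensity B-score within 5 SD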
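Medium – assay buffer, equal DMSO in all wells · Material – CHO-K1 cell line with stable KCNQ1 potassium channel expression · Signal – kinetic FluxOR thallium fluorescence, 10-s 1-Hz baseline, 110-s post-stimulus read · Compound – single concentration per compound, DMSO matched to controls · Schedule – 37 °C overnight plating, 90-min dark dye load, 20-min compound pretreatment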
Kir21 inh: inhibitors of mouse Kir2.1 inward-rectifier potassium channel. HEK293-Kir2.1, FluxOR thallium flux fluorescence; active compounds read low. B-score at 10 µM. 310,000 tested, 0.85% active. AID 1672;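 active means fluorescence ratio B-score at or below minus 3 SD of library scores, with starting-brightness B-score within 2 SD, cut at about -4.2 in these data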;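 further: channel flux triggered by added potassium and thallium sulfate stimulus; B-score of peak minus minimum fluorescence over baseline after thallium stimulus; more negative B-score means stronger Kir2.1 block with less thallium influx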
KCNQ1 block: blocks the human KCNQ1 potassium channel; CHO-K1 KCNQ1, FluxOR thallium flux fluorescence; active compounds read high; P51787; B-score at 10 µM; 310,000 tested, 1.3% active;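 active means compounds whose thallium flux B-score, printed positive for inhibition, exceeds three library SD while starting fluorescence stays within three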;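 further: channel opened by potassium depolarization with thallium stimulus after 20 min compound exposure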
KCNK9 block: blocks the human KCNK9 two-pore domain potassium channel; Q9NPC2; HEK293 KCNK9, FluxOR thallium flux fluorescence; active compounds read low; B-score at 10 µM; 310,000 tested, 1.2% active;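 active means ratio B-score over 3 SD below the library mean, with starting fluorescence within 5 SD of its mean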;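 further: negative B-score means less thallium flux so channel inhibition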
Target sequence (Q9NPC2 whole entry, looked up, the tested form may be a part): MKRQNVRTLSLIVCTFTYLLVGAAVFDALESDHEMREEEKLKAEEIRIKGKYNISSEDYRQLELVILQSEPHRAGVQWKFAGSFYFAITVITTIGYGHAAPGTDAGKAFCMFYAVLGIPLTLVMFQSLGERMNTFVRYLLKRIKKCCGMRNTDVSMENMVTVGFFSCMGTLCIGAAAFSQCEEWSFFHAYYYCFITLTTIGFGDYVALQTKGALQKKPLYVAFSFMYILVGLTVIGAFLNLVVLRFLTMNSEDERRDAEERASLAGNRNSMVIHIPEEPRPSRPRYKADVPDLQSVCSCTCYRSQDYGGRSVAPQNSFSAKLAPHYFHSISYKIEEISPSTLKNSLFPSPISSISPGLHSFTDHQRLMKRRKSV
hERG rescue: shields human hERG channel from block by proarrhythmic agents; activation (rescue from dofetilide block), less the hit threshold, % at 10 µM; 310,000 tested, 0.51% active; AID 1511; CHO-hERG, FluxOR thallium flux, dofetilide IC70 present;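 active means activation above the mean of controls blocked by dofetilide plus 5 SD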;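 further: thallium influx through hERG after potassium depolarization seen as dye fluorescence rise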
An asterisk follows results filed as active. The list is not random: actives were taken first. Their share in the collection is about 3.7%.

How did COc1ccc(-c2cnc3n2CCCCC3)cc1 do in these assays?
KCNK3 inh: inactive; KCNQ1 act: inactive; Kir21 inh: -0.25; KCNQ1 block: inactive; KCNK9 block: inactive; hERG rescue: -10

What do the screens show for `CCOc1ccccc1NC(=O)C(=O)CC(=O)c1cccc(OC)c1`?
KCNK3 inh: inactive; KCNQ1 act: 16*; Kir21 inh: 0.81; KCNQ1 block: inactive; KCNK9 block: inactive; hERG rescue: 12*

What do the screens show for `Oc1ccc(Cl)cc1CNc1cccc2cccnc12`?
KCNK3 inh: inactive; KCNQ1 act: inactive; Kir21 inh: 2; KCNQ1 block: inactive; KCNK9 block: -7.7*; hERG rescue: -4

What do the screens show for `CCCCCCCNC(=O)C1(CC2CC(c3ccc(Cl)cc3)=NO2)CCN(C(=O)Cc2ccc(F)cc2)CC1` (stereo not drawn)?
KCNK3 inh: inactive; KCNQ1 act: inactive; Kir21 inh: -0.72; KCNQ1 block: inactive; KCNK9 block: inactive; hERG rescue: -13

Results for O=C(O)CCCCCNC(=O)C(=O)C1C(=O)Nc2ccccc21 (stereo not drawn) ?
KCNK3 inh: inactive; KCNQ1 act: inactive; Kir21 inh: 0.21; KCNQ1 block: inactive; KCNK9 block: inactive; hERG rescue: -10

What do the screens show for `COc1ccccc1NC(=O)Nc1ccc(-n2ccc(C(F)(F)F)n2)cc1`?
KCNK3 inh: inactive; KCNQ1 act: inactive; Kir21 inh: -0.01; KCNQ1 block: inactive; KCNK9 block: -7.8*; hERG rescue: -7

How did CC(=O)c1ccc(N2CCN(C(=O)c3nn(C)c4c3CS(=O)(=O)c3ccccc3-4)CC2)cc1 do in these assays?
KCNK3 inh: inactive; KCNQ1 act: inactive; Kir21 inh: -0.43; KCNQ1 block: inactive; KCNK9 block: inactive; hERG rescue: -10

What do the screens show for `COc1ccccc1NS(=O)(=O)c1cc(C)ccc1C`?
KCNK3 inh: inactive; KCNQ1 act: inactive; Kir21 inh: -4.6*; KCNQ1 block: inactive; KCNK9 block: inactive; hERG rescue: -9

Results for O=C(CNC(=O)c1ccco1)NNC(=O)c1n[nH]c(=O)c2ccccc12 ?
KCNK3 inh: inactive

How did COc1ccc(CCNC(=O)c2ccc(CS(=O)Cc3ccc(C)cc3)o2)cc1OC (stereo not drawn) do in these assays?
KCNK3 inh: inactive; KCNQ1 act: inactive; Kir21 inh: -0.92; KCNQ1 block: inactive; KCNK9 block: inactive; hERG rescue: -10

Results for O=C(Cc1c[nH]c2ccccc12)NCc1ccc(Cl)cc1Cl ?
KCNK3 inh: inactive; KCNQ1 act: inactive; Kir21 inh: -4.2*; KCNQ1 block: inactive; KCNK9 block: inactive; hERG rescue: -17

What do the screens show for `CC1=C(C#N)C(=O)N(C2CCS(=O)(=O)C2)C(=O)/C1=C\c1ccc(C)o1` (stereo not drawn)?
KCNQ1 act: inactive; Kir21 inh: -8.9; KCNQ1 block: 7*; KCNK9 block: -6.9*; hERG rescue: -20

What do the screens show for `O=C(Nc1cccc(S(=O)(=O)N2CCCCC2)c1)c1cc2ccccc2o1`?
KCNK3 inh: -11*

How did CCCOc1cccc(C2C(C(=O)c3ccc(C)o3)=C(O)C(=O)N2c2nc(C)c(C(C)=O)s2)c1 (stereo not drawn) do in these assays?
KCNK3 inh: inactive; KCNQ1 act: inactive; Kir21 inh: 1.5; KCNQ1 block: inactive; KCNK9 block: inactive; hERG rescue: -9

Results for N#C/C(=C\c1c(F)cccc1Cl)C(=O)NC1CC1 ?
KCNK3 inh: inactive; KCNQ1 act: inactive; Kir21 inh: -0.38; KCNQ1 block: inactive; KCNK9 block: inactive; hERG rescue: -17

What do the screens show for `CC(C)(C)NC(=O)NC(=O)C[n+]1ccc(Cc2ccc([N+](=O)[O-])cc2)cc1`?
KCNK3 inh: inactive; KCNQ1 act: inactive; Kir21 inh: 0.62; KCNQ1 block: inactive; KCNK9 block: inactive; hERG rescue: -4

Results for COc1ccc2oc(C(=O)Nc3nccs3)c(C)c2c1 ?
KCNK3 inh: inactive; KCNQ1 act: inactive; Kir21 inh: -0.78; KCNQ1 block: inactive; KCNK9 block: -7.9*; hERG rescue: -12

What do the screens show for `CC[n+]1c(/C=C2\C=C(C)CC(C)(C)C2)sc2ccccc21`?
KCNK3 inh: inactive; KCNQ1 act: inactive; Kir21 inh: -1.9; KCNQ1 block: 7*; KCNK9 block: inactive; hERG rescue: -28

What do the screens show for `COc1ccccc1C(=O)NCCC(=O)Nc1ccc(OC(F)(F)F)cc1`?
KCNK3 inh: inactive; KCNQ1 act: inactive; Kir21 inh: -1.1; KCNQ1 block: inactive; KCNK9 block: inactive; hERG rescue: -3

What do the screens show for `CC(C)CC1NC(=O)N(CC(=O)Nc2ccc(OC(F)F)cc2)C1=O` (stereo not drawn)?
KCNK3 inh: inactive

Results for CCOc1cc(NC(=S)N2CCC(C(N)=O)CC2)c(C(=O)OC)cc1OCC ?
KCNK3 inh: inactive; KCNQ1 act: inactive; Kir21 inh: 0.2; KCNQ1 block: inactive; KCNK9 block: inactive; hERG rescue: 11*

Results for O=C(O)CCS(=O)(=O)c1nc(-c2cccs2)cc(C(F)(F)F)n1 ?
KCNK3 inh: inactive; KCNQ1 act: inactive; Kir21 inh: -1.2; KCNQ1 block: inactive; KCNK9 block: inactive; hERG rescue: -9

Results for O=C1c2cccc3c([N+](=O)[O-])ccc(c23)C(=O)N1c1ccccn1 ?
KCNK3 inh: inactive; KCNQ1 act: inactive; Kir21 inh: -2.5; KCNQ1 block: inactive; KCNK9 block: -6.6*; hERG rescue: -14

How did CC1=NN(S(=O)(=O)c2ccc(Cl)cc2Cl)C(=O)c2ccccc2O1 do in these assays?
KCNK3 inh: inactive; KCNQ1 act: inactive; Kir21 inh: -4.8*; KCNQ1 block: inactive; KCNK9 block: inactive; hERG rescue: -13

How did CCc1ccc(N(C(=O)CCC(=O)Nc2cc(C)on2)C(C(=O)NC(C)(C)C)c2ccc(OC)cc2)cc1 (stereo not drawn) do in these assays?
KCNK3 inh: inactive; KCNQ1 act: inactive; Kir21 inh: -0.55; KCNQ1 block: inactive; KCNK9 block: inactive; hERG rescue: -11

Results for CN(C(=O)c1cccc(NC(=O)Cc2ccc(NC(=O)C3CCN(C(=O)C4CCCCC4)CC3)cc2)c1)C1CCCC1 ?
KCNK3 inh: inactive

Results for COc1ccc(Nc2nc(N)c([N+](=O)[O-])c(NC3CCCCC3)n2)cc1 ?
KCNK3 inh: inactive; KCNQ1 act: inactive; Kir21 inh: 0; KCNQ1 block: inactive; KCNK9 block: inactive; hERG rescue: -3

Results for CC(=O)NC1=C(NC2CCS(=O)(=O)C2)C(=O)c2ccccc2C1=O (stereo not drawn) ?
KCNK3 inh: inactive; KCNQ1 act: 12*; Kir21 inh: -1.5; KCNQ1 block: inactive; KCNK9 block: inactive; hERG rescue: 3

Compound activity: PubChem, Johns Hopkins Ion Channel Center
